From ChEMBL document CHEMBL1157032, “Synthesis and antimicrobial activity of novel pyrazolo[3,4-d]pyrimidin derivatives” (2010)
Converted amounts (≈) assume the structure as drawn. The source made the active and inactive calls. The calls are words filed in the database; no cut-off is given here.

Experiments:
[1] = test system: Pseudomonas aeruginosa; test: Antimicrobial activity against Pseudomonas aeruginosa MTCC 2488 at 10 ug/ml after 24 hrs by agar diffusion method; assay type: functional
In short: (§1)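 Agar well diffusion on Mueller Hinton agar. Plates were seeded with bacterial suspension in sterile 0.85% saline at 10⁵ cfu/mL. Compound dilutions in 1% DMSO went into 6 mm wells, with DMSO alone as control. Plates were incubated 24 h at 37 ± 0.5 °C, and the zone of inhibition was measured in mm.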

[2] = test system: Candida albicans; test: Antimicrobial activity against Candida albicans MTCC 227 at 30 ug/ml after 48 hrs by agar diffusion method; assay type: functional, organism-based
In short: (§2)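 Agar well diffusion on Sabouraud dextrose agar. Plates were spread with fungal spore suspension in sterile distilled water adjusted to 10⁶ cfu/mL. Compound dilutions in 1% DMSO went into 6 mm wells, with DMSO alone as control. Plates were incubated 48 h at 28 ± 0.2 °C, and the inhibition zone was read in mm.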

[3] = test system: Bacillus subtilis; test: Antimicrobial activity against Bacillus subtilis MTCC 1789 at 10 ug/ml after 24 hrs by agar diffusion method; assay type: functional; in short: as §1
[4] = test system: Priestia megaterium; test: Antimicrobial activity against Bacillus megaterium MTCC 1684 at 10 ug/ml after 24 hrs by agar diffusion method; assay type: functional; in short: as §1
[5] = test system: Proteus vulgaris; test: Antimicrobial activity against Proteus vulgaris MTCC 1771 at 10 ug/ml after 24 hrs by agar diffusion method; assay type: functional; in short: as §1
[6] = test system: Aspergillus niger; test: Antimicrobial activity against Aspergillus niger MTCC 1781 at 30 ug/ml after 48 hrs by agar diffusion method; assay type: functional, organism-based; in short: as §2
[7] = test system: Klebsiella pneumoniae; test: Antimicrobial activity against Klebsiella pneumoniae NCIM 2957 at 10 ug/ml after 24 hrs by agar diffusion method; assay type: functional; in short: as §1
[8] = test system: Serratia marcescens; test: Antimicrobial activity against Serratia marcescens MTCC 86 at 10 ug/ml after 24 hrs by agar diffusion method; assay type: functional; in short: as §1
[9] = test system: Trichoderma viride; test: Antimicrobial activity against Trichoderma viride MTCC 167 at 30 ug/ml after 48 hrs by agar diffusion method; assay type: functional, organism-based; in short: as §2
[10] = test system: Staphylococcus aureus; test: Antimicrobial activity against Staphylococcus aureus MTCC 96 at 10 ug/ml after 24 hrs by agar diffusion method; assay type: functional; in short: as §1
[11] = test system: Aspergillus flavus; test: Antimicrobial activity against Aspergillus flavus MTCC 2501 at 30 ug/ml after 48 hrs by agar diffusion method; assay type: functional, organism-based; in short: as §2
[12] = test system: Penicillium chrysogenum; test: Antimicrobial activity against Penicillium chrysogenum MTCC 1996 at 30 ug/ml after 48 hrs by agar diffusion method; assay type: functional, organism-based; in short: as §2
[13] = test system: Candida albicans; test: Antimicrobial activity against Candida albicans MTCC 227 at MIC after 48 hrs by agar diffusion method; assay type: functional
In short: (§3)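 Fungal spore suspensions in sterile distilled water were adjusted to 10⁶ cfu/mL, and 0.1 mL was spread on Sabouraud dextrose agar. 6 mm wells were filled with 0.1 mL of compound dilution in DMSO (1% DMSO; DMSO-only control). Plates were incubated 48 h at 28 ± 0.2 °C, and inhibition zones were measured in mm. MIC was the lowest concentration completely inhibiting growth.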

[14] = test system: Aspergillus niger; test: Antimicrobial activity against Aspergillus niger MTCC 1781 at MIC after 48 hrs by agar diffusion method; assay type: functional; in short: as §3
[15] = test system: Bacillus subtilis; test: Antimicrobial activity against Bacillus subtilis MTCC 1789 at MIC after 24 hrs by agar diffusion method; assay type: functional
In short: (§4)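 Agar well diffusion on Mueller Hinton agar seeded with 0.1 mL of a 10⁵ cfu/mL bacterial suspension in 0.85% sterile saline. 6 mm wells received 0.1 mL of each compound dilution in DMSO (1% DMSO; DMSO alone as control). Plates were incubated 24 h at 37 ± 0.5 °C. Read-out was zone of inhibition in mm. MIC was taken as the lowest concentration giving complete growth inhibition.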

[16] = test system: Pseudomonas aeruginosa; test: Antimicrobial activity against Pseudomonas aeruginosa MTCC 2488 after 24 hrs; assay type: functional; details: MTCC 2488, 24 h; in short: as §4
[17] = test system: Klebsiella pneumoniae; test: Antimicrobial activity against Klebsiella pneumoniae NCIM 2957 at MIC after 24 hrs by agar diffusion method; assay type: functional; in short: as §4
[18] = test system: Escherichia coli; test: Antimicrobial activity against Escherichia coli MTCC 1650 at MIC after 24 hrs by agar diffusion method; assay type: functional; in short: as §4
[19] = test system: Klebsiella pneumoniae; test: Antimicrobial activity against Klebsiella pneumoniae NCIM 2957 after 24 hrs; assay type: functional; details: NCIM 2957, 24 h; in short: as §4
[20] = test system: Bacillus subtilis; test: Antimicrobial activity against Bacillus subtilis MTCC 1789 after 24 hrs; assay type: functional; details: MTCC 1789, 24 h; in short: as §4
[21] = test system: Pseudomonas aeruginosa; test: Antimicrobial activity against Pseudomonas aeruginosa MTCC 2488 at MIC after 24 hrs by agar diffusion method; assay type: functional; in short: as §4
[22] = test system: Candida albicans; test: Antimicrobial activity against Candida albicans MTCC 227 after 48 hrs; assay type: functional; details: MTCC 227, 48 h; in short: as §3
[23] = test system: Penicillium chrysogenum; test: Antimicrobial activity against Penicillium chrysogenum MTCC 1996 at MIC after 48 hrs by agar diffusion method; assay type: functional; in short: as §3
[24] = test system: Staphylococcus aureus; test: Antimicrobial activity against Staphylococcus aureus MTCC 96 at MIC after 24 hrs by agar diffusion method; assay type: functional; in short: as §4
[25] = test system: Proteus vulgaris; test: Antimicrobial activity against Proteus vulgaris MTCC 1771 after 24 hrs; assay type: functional; details: MTCC 1771, 24 h; in short: as §4
[26] = test system: Proteus vulgaris; test: Antimicrobial activity against Proteus vulgaris MTCC 1771 at MIC after 24 hrs by agar diffusion method; assay type: functional; in short: as §4
[27] = test system: Penicillium chrysogenum; test: Antimicrobial activity against Penicillium chrysogenum MTCC 1996 after 48 hrs; assay type: functional; details: MTCC 1996, 48 h; in short: as §3
[28] = test system: Staphylococcus aureus; test: Antimicrobial activity against Staphylococcus aureus MTCC 96 after 24 hrs; assay type: functional; details: MTCC 96, 24 h; in short: as §4
[29] = test system: Serratia marcescens; test: Antimicrobial activity against Serratia marcescens MTCC 86 at MIC after 24 hrs by agar diffusion method; assay type: functional; in short: as §4
[30] = test system: Serratia marcescens; test: Antimicrobial activity against Serratia marcescens MTCC 86 after 24 hrs; assay type: functional; details: MTCC 86, 24 h; in short: as §4
[31] = test system: Trichoderma viride; test: Antimicrobial activity against Trichoderma viride MTCC 167 after 48 hrs; assay type: functional; details: MTCC 167, 48 h; in short: as §3
[32] = test system: Priestia megaterium; test: Antimicrobial activity against Bacillus megaterium MTCC 1684 at MIC after 24 hrs by agar diffusion method; assay type: functional; in short: as §4
[33] = test system: Escherichia coli; test: Antimicrobial activity against Escherichia coli MTCC 1650 after 24 hrs; assay type: functional; details: MTCC 1650, 24 h; in short: as §4
[34] = test system: Aspergillus flavus; test: Antimicrobial activity against Aspergillus flavus MTCC 2501 after 48 hrs; assay type: functional; details: MTCC 2501, 48 h; in short: as §3
[35] = test system: Priestia megaterium; test: Antimicrobial activity against Bacillus megaterium MTCC 1684 after 24 hrs; assay type: functional; details: MTCC 1684, 24 h; in short: as §4
[36] = test system: Aspergillus niger; test: Antimicrobial activity against Aspergillus niger MTCC 1781 after 48 hrs; assay type: functional; details: MTCC 1781, 48 h; in short: as §3
[37] = test system: Aspergillus flavus; test: Antimicrobial activity against Aspergillus flavus MTCC 2501 at MIC after 48 hrs by agar diffusion method; assay type: functional; in short: as §3
[38] = test system: Trichoderma viride; test: Antimicrobial activity against Trichoderma viride MTCC 167 at MIC after 48 hrs by agar diffusion method; assay type: functional; in short: as §3

Question: NYSTATIN was tested. Which “inhibition zone (IZ)” value [1] did it give?
Answer: inactive

Question: What about the inhibition zone (IZ) [2] of the same compound?
Answer: 17 mm

Question: And the “inhibition zone (IZ)” value [3]?
Answer: inactive

Question: What about the “inhibition zone (IZ)” value [4] of the same compound?
Answer: inactive

Question: And the “inhibition zone (IZ)” value [5]?
Answer: inactive

Question: What about the inhibition zone (IZ) [6] of the same compound?
Answer: 14 mm

Question: What about the “inhibition zone (IZ)” value [7] of the same compound?
Answer: inactive

Question: And the “inhibition zone (IZ)” value [8]?
Answer: inactive

Question: And the inhibition zone (IZ) [9]?
Answer: 18 mm

Question: And the “inhibition zone (IZ)” value [10]?
Answer: inactive

Question: What about the inhibition zone (IZ) [11] of the same compound?
Answer: 14 mm

Question: And the inhibition zone (IZ) [12]?
Answer: 17 mm

Question: `CN(C)[C@@H]1C(O)=C(C(N)=O)C(=O)[C@@]2(O)C(O)=C3C(=O)c4c(O)cccc4[C@@](C)(O)[C@H]3C[C@@H]12` [TETRACYCLINE] was tested. Which zone of inhibition at 10 µg/mL ([1]; MTCC 2488, 24 h, read-out: IZ) did it give?
Answer: 32 mm

Question: What about the “inhibition zone (IZ)” value [2] of the same compound?
Answer: inactive

Question: What about the zone of inhibition at 10 µg/mL ([3]; MTCC 1789, 24 h, read-out: IZ) of the same compound?
Answer: 20 mm

Question: What about the zone of inhibition at 10 µg/mL ([4]; MTCC 1684, 24 h, read-out: IZ) of the same compound?
Answer: 27 mm

Question: And the zone of inhibition at 10 µg/mL ([5]; MTCC 1771, 24 h, read-out: IZ)?
Answer: 20 mm

Question: And the “inhibition zone (IZ)” value [6]?
Answer: inactive

Question: What about the zone of inhibition at 10 µg/mL ([7]; NCIM 2957, 24 h, read-out: IZ) of the same compound?
Answer: 17 mm

Question: What about the zone of inhibition at 10 µg/mL ([8]; MTCC 86, 24 h, read-out: IZ) of the same compound?
Answer: 15 mm

Question: And the “inhibition zone (IZ)” value [9]?
Answer: inactive

Question: And the zone of inhibition at 10 µg/mL ([10]; MTCC 96, 24 h, read-out: IZ)?
Answer: 25 mm

Question: What about the “inhibition zone (IZ)” value [11] of the same compound?
Answer: inactive

Question: What about the “inhibition zone (IZ)” value [12] of the same compound?
Answer: inactive

Question: What does the source list for `Nc1n[nH]c2nc3scc(-c4ccc(O)cc4)n3c(=O)c12`?
Answer: inhibition zone (IZ) [13]: inactive; inhibition zone (IZ) [14]: 16 mm; inhibition zone (IZ) [15]: 12 mm; MIC [16]: 50 µg/mL (≈ 167 µM); inhibition zone (IZ) [17]: 11 mm; inhibition zone (IZ) [18]: inactive; MIC [19]: 50 µg/mL (≈ 167 µM); MIC [20]: 50 µg/mL (≈ 167 µM); inhibition zone (IZ) [21]: 25 mm; MIC [22]: 250 µg/mL (≈ 835 µM); inhibition zone (IZ) [23]: 29 mm; inhibition zone (IZ) [24]: 30 mm; MIC [25]: 50 µg/mL (≈ 167 µM); inhibition zone (IZ) [26]: 14 mm; MIC [27]: 250 µg/mL (≈ 835 µM); MIC [28]: 50 µg/mL (≈ 167 µM); inhibition zone (IZ) [29]: 17 mm; MIC [30]: 50 µg/mL (≈ 167 µM); MIC [31]: 250 µg/mL (≈ 835 µM); inhibition zone (IZ) [32]: inactive; MIC [33]: 50 µg/mL (≈ 167 µM); MIC [34]: 250 µg/mL (≈ 835 µM); MIC [35]: 50 µg/mL (≈ 167 µM); MIC [36]: 250 µg/mL (≈ 835 µM); inhibition zone (IZ) [37]: 21 mm; inhibition zone (IZ) [38]: 26 mm
